Data taken from article PMC4040677 (Cell Death & Disease, 2014).

Columns and labels:
MCF-7 cells = experiment: Xenograft model of breast cancer; assay type: in vivo, BALB/c nude mice
In short: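 Female nude BALB/c mice (6 wk, 20–30 g, pathogen-free) received 7.5 × 10^6 MCF-7 cells in the right flank. Cells were cultured in DMEM with 10% FBS and penicillin/streptomycin. Tumors grew 4 weeks without hormone, then weekly s.c. 17β-oestradiol valerate (0.1 mg/kg, sesame oil). At ~100 mm3, mice were randomized and given a single i.v. dose (5 or 10 mg/kg) or saline. Calliper volumes, (L×W²)/2, were taken every 3 days for 30 days; ANOVA/t-test, P<0.05.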

[1] = assay type: in vivo; conditions: Pt in plasma, rat, intravenous
[2] = Pt excretion in urine and feces by atomic absorption spectroscopy; assay type: in vivo, rat; conditions: 24 h after intravenous administration
Histopathology = assay type: in vivo, female Balb/c mice; conditions: H&E, day 28 after intravenous administration, mice
In short: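 Liver and kidney were fixed in 4% paraformaldehyde, moved to 70% ethanol after 20 h, and paraffin-embedded. Serial 8 μm medio-lateral sections were H&E-stained and examined by light microscopy at x20.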

[3] = Cold sensitivity/hyperalgesia; assay type: in vivo, rats; conditions: hindpaw withdrawal latency, 4.5 °C water
In short: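 One rat hindpaw per immersion was placed in cold (4.5 °C) water. Paw-withdrawal latency was timed with a 1/100 s digital timer, with a 20 s maximum cutoff.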

[4] = Sensitivity to noxious heat; assay type: in vivo, rats; conditions: hind paws
In short: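 After 15 min acclimation, radiant heat was applied to the rat hindpaw with a thermal paw stimulator. Intensity was set so vehicle-treated rats lifted or licked the paw at about 10 s. Withdrawal latency was recorded with a 20 s cutoff.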

SMILES: N.N.[Cl][Pt][Cl] [cisplatin]
- average tumor volume (MCF-7 cells; 10 mg/kg single intravenous, after 30 days, saline 249.32±43.97): 233.67±50.71 mm^3
- reduction of tumor mass (MCF-7 cells; solid tumor-bearing mice): ~10%
- AUC0–24 [1]: 40.38±6.2 h-μg/ml
- CL [1]: 7.98 ± 1.2 mL/h
- Cmax [1]: 22620 ± 1800 ng/mL
- 24-h cumulative Pt excretion [2]: 31.6±3.4%
- histopathological changes in kidneys (Histopathology): focal subcapsular tubular vacuolization, dilated subcapsular space and consistent basophilia
- histopathological changes in liver (Histopathology): dilated intra-lobular spaces and evident edema
- cold hyperalgesia / hindpaw sensitivity to cold [3]: significantly increased
- thermal response / hindpaw sensitivity to noxious heat [4]: significantly increased
